Measurements as given in ChEMBL document CHEMBL2057126, “Discovery of new inhibitors of Cdc25B dual specificity phosphatases by structure-based virtual screening” (J Med Chem, 2012).
Values belong to the molecule of their own block, whether it stands above or below them. Activity calls are given as the source filed them. The rule behind the calls is not given here.

Legend:
[1] = target: M-phase inducer phosphatase 3 (Homo sapiens) (UniProt P30307); assay: (§1) Inhibition of recombinant phosphatase activity of Cdc25C catalytic domain expressed in Escherichia coli BL21(DE3) using OMFP as substrate at 100 uM after 15 mins by fluorimetric assay
[2] = target: M-phase inducer phosphatase 1 (Homo sapiens) (UniProt P30304); assay: (§2) Inhibition of recombinant phosphatase activity of Cdc25A catalytic domain expressed in Escherichia coli BL21(DE3) using OMFP as substrate at 100 uM after 15 mins by fluorimetric assay
[3] = target: M-phase inducer phosphatase 2 (Homo sapiens) (UniProt P30305); assay: (§3) Inhibition of recombinant phosphatase activity of Cdc25B catalytic domain expressed in Escherichia coli BL21(DE3) using OMFP as substrate at 100 uM after 15 mins by fluorimetric assay
[4] = target: T1, M-phase inducer phosphatase 2 (Homo sapiens) (UniProt P30305); assay: Reversible inhibition of recombinant phosphatase activity of Cdc25B catalytic domain expressed in Escherichia coli BL21(DE3) assessed as residual activity of enzyme measured after 10 fold dilution at 100 uM preincubated for 20 mins
T1 sequence (whole entry): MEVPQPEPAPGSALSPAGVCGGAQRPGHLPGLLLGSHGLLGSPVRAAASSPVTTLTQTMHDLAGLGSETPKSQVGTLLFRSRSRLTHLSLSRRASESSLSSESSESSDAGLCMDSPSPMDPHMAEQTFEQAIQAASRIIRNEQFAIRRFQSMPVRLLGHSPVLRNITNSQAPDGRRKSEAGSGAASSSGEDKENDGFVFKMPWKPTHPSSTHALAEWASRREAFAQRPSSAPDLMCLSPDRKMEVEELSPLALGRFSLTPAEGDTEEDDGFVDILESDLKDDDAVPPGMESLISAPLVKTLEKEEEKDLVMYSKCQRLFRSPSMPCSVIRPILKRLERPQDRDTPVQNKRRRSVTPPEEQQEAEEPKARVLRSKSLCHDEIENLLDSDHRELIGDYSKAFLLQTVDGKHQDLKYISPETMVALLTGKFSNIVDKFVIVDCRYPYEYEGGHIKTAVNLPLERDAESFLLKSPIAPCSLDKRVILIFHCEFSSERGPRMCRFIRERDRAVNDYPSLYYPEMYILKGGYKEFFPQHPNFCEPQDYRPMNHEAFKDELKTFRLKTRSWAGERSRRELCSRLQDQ
How it was run: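 Cdc25B (0.5 μg) preincubated 20 min at room temperature with 100 μM inhibitor or DMSO vehicle, then diluted 10-fold. Residual phosphatase activity was read after adding OMFP substrate and expressed as percent of the untreated control. Mean ± SD of three determinations.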

MCF7 [5] = assay: Cell cycle arrest in human MCF7 cells assessed as accumulation at S phase at 20 uM after 24 hrs by propidium iodide staining-based flow cytometry (reference value: 9.35%); assay type: functional
PC-3 [6] = assay: Increase of ROS level in human PC3 cells expressing Cdc25A-C using H2DCFDA at 20 uM after 30 mins by flow cytometry; assay type: functional, cell-based
MCF7 [7] = assay: Cell cycle arrest in human MCF7 cells assessed as accumulation at G2/M phase at 20 uM after 24 hrs by propidium iodide staining-based flow cytometry (reference value: 9.4 +/- 0.04%); assay type: functional
K562 [8] = assay: Increase of ROS level in human K562 cells expressing Cdc25A-C using H2DCFDA at 20 uM after 30 mins by flow cytometry in presence of DTT; assay type: functional, cell-based
PC-3 [9] = assay: Growth inhibition against human PC3 cells expressing Cdc25A-C assessed as cell viability at 20 uM after 72 hrs by MTS assay; assay type: functional, cell-based
How it was run: (§4)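 MCF-7 breast, PC-3 prostate and K562 leukaemia cells treated 72 h with inhibitor or DMSO vehicle control, then cell viability measured. Values are mean ± SD of three experiments; significance by Student's t test, p ≤ 0.05.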

[10] = target: T1, M-phase inducer phosphatase 2 (Homo sapiens); conditions: K562, 20 uM
[11] = target: T2, M-phase inducer phosphatase 3 (Homo sapiens) (UniProt P30307); assay: as §1; remark: listed apart in the source
T2 sequence (whole entry): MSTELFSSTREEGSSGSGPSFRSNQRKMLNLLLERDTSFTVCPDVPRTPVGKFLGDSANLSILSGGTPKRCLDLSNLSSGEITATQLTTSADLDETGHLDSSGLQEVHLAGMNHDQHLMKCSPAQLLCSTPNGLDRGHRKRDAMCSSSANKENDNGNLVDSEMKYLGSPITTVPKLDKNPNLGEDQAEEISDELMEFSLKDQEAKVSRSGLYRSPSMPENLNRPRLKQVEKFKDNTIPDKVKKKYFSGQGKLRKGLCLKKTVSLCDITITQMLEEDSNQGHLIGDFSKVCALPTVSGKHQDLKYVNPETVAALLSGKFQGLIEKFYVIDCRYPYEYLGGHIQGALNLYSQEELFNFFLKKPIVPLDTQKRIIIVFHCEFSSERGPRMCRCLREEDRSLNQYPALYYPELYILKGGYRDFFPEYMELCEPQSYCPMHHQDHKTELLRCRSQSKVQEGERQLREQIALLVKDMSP

[12] = target: T3, M-phase inducer phosphatase 1 (Homo sapiens) (UniProt P30304); assay: as §2; remark: listed apart in the source
T3 sequence (whole entry): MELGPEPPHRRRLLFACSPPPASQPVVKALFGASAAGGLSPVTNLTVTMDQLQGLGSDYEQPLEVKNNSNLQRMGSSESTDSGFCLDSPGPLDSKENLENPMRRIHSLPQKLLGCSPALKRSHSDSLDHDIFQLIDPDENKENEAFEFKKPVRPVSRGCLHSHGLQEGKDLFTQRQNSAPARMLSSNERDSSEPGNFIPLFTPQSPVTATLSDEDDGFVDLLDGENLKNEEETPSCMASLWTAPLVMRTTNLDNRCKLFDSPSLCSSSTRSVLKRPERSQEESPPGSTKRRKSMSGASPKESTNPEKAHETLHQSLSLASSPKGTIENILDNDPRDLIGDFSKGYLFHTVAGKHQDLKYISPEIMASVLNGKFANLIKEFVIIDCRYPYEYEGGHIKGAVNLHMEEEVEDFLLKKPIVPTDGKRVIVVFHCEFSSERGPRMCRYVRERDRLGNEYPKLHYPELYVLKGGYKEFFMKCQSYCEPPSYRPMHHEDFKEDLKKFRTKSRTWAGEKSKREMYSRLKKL

[13] = target: T1, M-phase inducer phosphatase 2 (Homo sapiens); conditions: 400 uM
MCF7 [14] = assay: Cell cycle arrest in human MCF7 cells assessed as accumulation at S phase at 20 uM after 48 hrs by propidium iodide staining-based flow cytometry (reference value: 14.5 +/- 0.01%); assay type: functional
MCF7 [15] = assay: Cell cycle arrest in human MCF7 cells assessed as accumulation at G2/M phase at 20 uM after 48 hrs by propidium iodide staining-based flow cytometry (reference value: 21 +/- 0.04%); assay type: functional
K562 [16] = assay: Growth inhibition against human K562 cells expressing Cdc25A-C assessed as cell viability at 20 uM after 72 hrs by MTS assay; assay type: functional, cell-based; how it was run: as §4
MCF7 [17] = assay: Cell cycle arrest in human MCF7 cells assessed as accumulation at G1 phase at 20 uM after 48 hrs by propidium iodide staining-based flow cytometry (reference value: 64.5 +/- 0.02%); assay type: functional
K562 [18] = assay: Increase of ROS level in human K562 cells expressing Cdc25A-C using H2DCFDA at 20 uM after 30 mins by flow cytometry; assay type: functional, cell-based
[19] = target: T1, M-phase inducer phosphatase 2 (Homo sapiens); assay: Inhibition of recombinant phosphatase activity of Cdc25B catalytic domain expressed in Escherichia coli BL21(DE3) using OMFP as substrate by spectrofluorimetric analysis
MCF7 [20] = assay: Cell cycle arrest in human MCF7 cells assessed as accumulation at G1 phase at 20 uM after 24 hrs by propidium iodide staining-based flow cytometry (reference value: 81.3 +/- 0.01%); assay type: functional
MCF7 [21] = assay: Growth inhibition against human MCF7 cells expressing Cdc25A-C assessed as cell viability at 20 uM after 72 hrs by MTS assay; assay type: functional, cell-based; how it was run: as §4
PC-3 [22] = assay: Increase of ROS level in human PC3 cells expressing Cdc25A-C using H2DCFDA at 20 uM after 30 mins by flow cytometry in presence of DTT; assay type: functional, cell-based
[23] = target: T1, M-phase inducer phosphatase 2 (Homo sapiens); assay: as §3; remark: listed apart in the source

inhibition [1]: 90%
inhibition [2]: 77%
inhibition [3]: 91%
Molecule: VANADATE

Molecule: O=C(O)CCc1c2ccc(=O)c(O)c-2oc2c(O)c(O)ccc12
inhibition [4]: Active
Activity (MCF7 [5]): 13.1%
Activity (PC-3 [6]): Active
Activity (MCF7 [7]): 18.1%
Activity (K562 [8]): inactive
growth inhibition (GI) (PC-3 [9]): Active
inhibition [10]: Active
inhibition [11]: 99%
inhibition [12]: 100%
inhibition [13]: Active
Activity (MCF7 [14]): 2.6%
Activity (MCF7 [15]): 4.6%
growth inhibition (GI) (K562 [16]): Active
Activity (MCF7 [17]): 92.8%
Activity (K562 [18]): Active
inhibition [19]: Dose-dependent effect
Activity (MCF7 [20]): 68.8%
growth inhibition (GI) (MCF7 [21]): Active
Activity (PC-3 [22]): inactive
inhibition [23]: 99%
